The values that follow come from publication PMC6421538 (ACS Medicinal Chemistry Letters, 2019).

The test system of series [1] is total Aβ1–x. Kind of series: total Aβ1–x formation. It is filed as cell-based.
For series [2], the system named is Aβ1–37 and Aβ1–38. Kind of series: urea gel Western blotting of Aβ species. Type of series: cell-based. (In general: Immunoblotting shows a protein as a band on a membrane.)
Series [3] addresses hERG ion channel (Homo sapiens, UniProt Q12809). The experiment in a line: hERG patch-clamp electrophysiology. It is filed as cell-based. On the technique in general: Block of hERG is tested as a sign of cardiac risk.
Series [4] deals with T1, CYP3A4 (Homo sapiens, UniProt P08684). Kind of series: CYP 3A4 HLM time-dependent inhibition. It is filed as in vitro ADME.
Series [5] can be described thus: in vitro biotransformation assays. Type of series: in vitro ADME.
The nature of series [6]: 4 day oral dosing study in rats. Type of series: in vivo.
Series [7] is described as follows: rabbit telemetry study. It is filed as in vivo.
A short description of series [8]: hemodynamics in conscious rats. As to conditions: any dose studied. It is filed as in vivo.
A short description of series [9]: Caco-2 permeability. It is filed as in vitro ADME. As to conditions: human. In general terms: Passage across Caco-2 layers is used to estimate intestinal permeability.
Series [10] deals with rest of the CYP isoforms tested (other than the CYP2C subfamily). Kind of series: CYP inhibition in human liver microsomes, rest of isoforms. Type of series: in vitro ADME.
Series [11] is described as follows: acute oral dose in dogs. It is filed as in vivo. The gist of the method:
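Dogs received a single acute oral dose of 300 mg/kg. Bilirubin and other clinical pathology were assessed, and plasma Cmax and AUC were measured. Margins were taken relative to projected human Cmax and AUC at the efficacious clinical dose.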

The conditions of series [12]: cited from earlier work.
Series [13] concerns H4-APPsw cells. The experiment in a line: Aβ species in cultured H4-APPsw cells by mass spectrometry. Type of series: cell-based.
In series [14] the test system is Aβ peptide species. As to conditions: intravenous administration; cited from earlier work.
A short description of series [15]: AMES.
Series [16] can be described thus: pharmacokinetics in cynomolgus monkey. Conditions: male, in vivo, iv, 1 mg/kg.
Series [17] is described as follows: 2-week oral repeat dose toxicity study in rats. Type of series: in vivo. In short, it runs like this: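 Rats received the test compound orally for 2 weeks at 10, 30 and 100 mg/kg in repeat dosing. Endpoints included signs of stress, food consumption, duodenal histology for Notch-related goblet cell metaplasia, and liver for hepatotoxicity and necrosis.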
For series [18], the target named is T1, CYP3A4. Kind of series: recombinant CYP3A4 inhibition. It is filed as in vitro ADME. The gist of the method: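 Recombinant human CYP3A4 was incubated with the test compound for 30 min, and an IC50 was determined.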
Series [19] has as its system CYP3A4 mRNA. Kind of series: CYP3A4 mRNA induction in cryopreserved primary human hepatocytes. Conditions: 3.3–10 μM. Type of series: cell-based.
Series [20] has as its system CYP2C subfamily. Kind of series: CYP inhibition in human liver microsomes, CYP2C subfamily. Type of series: in vitro ADME.
The nature of series [21]: pharmacokinetics in dog. Conditions: male, beagle, in vivo, iv, 1 mg/kg.
Series [22] in a line: projected human PK and dose. As to conditions: 110 mg QD, steady state. In short, it runs like this: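 Human PK was predicted by allometric scaling of rat, dog and cynomolgus monkey PK, then combined with a rat PK/PD indirect response model.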
A short description of series [23]: pharmacokinetics in rat. As to conditions: Sprague-Dawley, in vivo, iv, 2 mg/kg.
Setting [24] is: single oral doses 10 to 1200 mg, multiweek daily 50 to 200 mg.

Molecules are shown by their SMILES. Values joined by “and” are separate entries in the source; they are usually repeats but may differ in a detail not shown here. Equal values may be shown once. Read-outs that look alike come from different tables or passages of the source. A value given as a limit tells only on which side of the number the result lay.

T1 sequence (P08684 whole entry): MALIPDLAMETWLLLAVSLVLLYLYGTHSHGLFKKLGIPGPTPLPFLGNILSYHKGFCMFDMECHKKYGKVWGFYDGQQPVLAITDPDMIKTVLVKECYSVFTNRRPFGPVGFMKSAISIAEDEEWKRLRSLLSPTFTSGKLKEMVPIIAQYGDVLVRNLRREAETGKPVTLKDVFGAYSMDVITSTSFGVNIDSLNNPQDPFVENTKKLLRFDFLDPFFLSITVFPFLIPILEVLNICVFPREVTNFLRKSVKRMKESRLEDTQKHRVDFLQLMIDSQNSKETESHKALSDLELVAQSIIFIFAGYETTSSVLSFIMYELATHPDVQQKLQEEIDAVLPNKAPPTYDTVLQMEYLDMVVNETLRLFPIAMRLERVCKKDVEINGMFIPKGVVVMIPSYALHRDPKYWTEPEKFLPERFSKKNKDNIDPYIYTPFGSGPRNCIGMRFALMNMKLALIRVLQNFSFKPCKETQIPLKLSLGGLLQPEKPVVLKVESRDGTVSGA
Chain of hERG ion channel (Q12809 whole entry): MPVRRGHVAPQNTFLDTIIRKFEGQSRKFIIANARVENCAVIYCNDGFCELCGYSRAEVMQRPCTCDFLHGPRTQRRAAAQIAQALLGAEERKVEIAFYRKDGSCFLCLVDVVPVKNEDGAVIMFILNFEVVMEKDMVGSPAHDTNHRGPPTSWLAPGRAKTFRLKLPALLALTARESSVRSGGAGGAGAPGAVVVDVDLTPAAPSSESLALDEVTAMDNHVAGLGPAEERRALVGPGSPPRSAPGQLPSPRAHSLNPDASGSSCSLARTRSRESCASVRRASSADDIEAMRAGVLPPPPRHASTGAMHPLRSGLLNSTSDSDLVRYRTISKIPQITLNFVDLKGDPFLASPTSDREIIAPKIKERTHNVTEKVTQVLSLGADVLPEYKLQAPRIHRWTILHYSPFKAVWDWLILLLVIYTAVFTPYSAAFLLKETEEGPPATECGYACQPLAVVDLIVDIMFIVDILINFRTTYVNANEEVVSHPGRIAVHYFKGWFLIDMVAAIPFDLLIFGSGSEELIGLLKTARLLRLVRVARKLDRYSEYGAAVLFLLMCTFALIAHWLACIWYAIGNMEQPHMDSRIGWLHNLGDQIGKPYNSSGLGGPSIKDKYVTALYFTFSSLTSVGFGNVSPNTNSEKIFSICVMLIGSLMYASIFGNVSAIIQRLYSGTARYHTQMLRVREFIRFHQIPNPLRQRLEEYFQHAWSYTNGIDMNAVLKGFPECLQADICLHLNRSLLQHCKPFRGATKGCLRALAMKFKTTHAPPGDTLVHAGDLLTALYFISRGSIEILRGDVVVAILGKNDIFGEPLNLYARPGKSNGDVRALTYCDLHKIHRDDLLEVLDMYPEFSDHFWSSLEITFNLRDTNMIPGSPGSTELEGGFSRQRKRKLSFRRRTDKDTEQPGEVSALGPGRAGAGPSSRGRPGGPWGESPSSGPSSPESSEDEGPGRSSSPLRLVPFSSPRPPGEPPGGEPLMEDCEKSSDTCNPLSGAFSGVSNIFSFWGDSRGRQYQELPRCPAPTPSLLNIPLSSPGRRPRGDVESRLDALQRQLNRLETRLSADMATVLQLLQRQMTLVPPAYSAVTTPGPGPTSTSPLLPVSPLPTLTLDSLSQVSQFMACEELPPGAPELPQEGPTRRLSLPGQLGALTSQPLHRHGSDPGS

Take `CNc1nc(Nc2ccc(-n3cncn3)c(OC)c2)nc(-c2ccccc2)n1` [Compound 1]: the “effect on total Aβ1–x formation” value in [1] is recorded as “No effect”. Also, in series [2], the “levels of Aβ1–37 and Aβ1–38” value was “increased levels”.

In the case of `CNc1nc(Cc2ccccc2)nc(Nc2ccc(-n3cnc(C)c3)c(OC)c2)n1` [Compound 2, 6-benzyl-N2-(3-methoxy-4-(4-methyl-1H-imidazol-1-yl)phenyl)-N4-methyl-1,3,5-triazine-2,4-diamine], the hERG inhibition entry in series [3] (in words) is “potent hERG inhibition”. Further, the CYP3A4 inhibition entry in [4] (in words) was “potent and time-dependent CYP3A4 inhibition”.

Take `CNc1nc(Nc2ccc(-n3cnc(Cl)c3)c(OC)c2)nc2c1CC[C@H]2c1ccccc1` [Compound 3]: the metabolism result in [5] was “confined to N-demethylation and monohydroxylation of the D-ring”. Further, the tissue examination finding entry in series [6] (4 days oral, 10, 30, and 100 mg/kg) was “hepatocellular necrosis at all doses studied”. In addition, the plasma bilirubin finding entry in [6] (4 days oral, all doses, visibly yellow plasma) was “increase in unconjugated bilirubin”. In addition, the “safety margin vs the hERG NOAEL” value in series [7] (rabbit telemetry) is on record as 40 fold.

Regarding `CNc1nc(Nc2ccc(-n3cnc(C)n3)c(OC)c2)nc2c1CC[C@H]2c1ccc(F)cc1` [Compound 4, (S)-7-(4-fluorophenyl)-N^2-(3-methoxy-4-(3-methyl-1H-1,2,4-triazol-1-yl)phenyl)-N^4-methyl-6,7-dihydro-5H-cyclopenta[d]pyrimidine-2,4-diamine], the “total Aβ1–x” value in series [1] (concentrations up to 10 μM, Aβ1–x ELISA, H4-APPsw cells) is “unchanged”. In series [8], the “hemodynamic effects (blood pressure, heart rate)” value is recorded as “not seen”. Moreover, in series [9], the apparent permeability (Papp) (as a rule, a coefficient for how fast a substance crosses the barrier) came to 3.5 ×10⁻⁶ cm/s. For the same molecule, the IC50 (usually the concentration at which inhibition is half-maximal) in series [10] was over 17 µM. Also, in series [11] (300 mg/kg), the “margin in Cmax to the projected efficacious clinical dose” value came out at 43 fold. Further, in series [11] (acute oral dose of 300 mg/kg), the tolerability entry is recorded as “tolerated with no significant changes in bilirubin levels or other clinical pathological assessments”. In addition, the ALT finding entry in [12] (200 mg for 24 days) was “ALT elevations were observed”. Moreover, in [12] (dosed acutely), the tolerability entry is reported as “well tolerated”. For the same molecule, in [12] (setting [24]), the “Aβ1–37 and Aβ1–38 in plasma and CSF” value was “dose-dependent increase”; the “Aβ1–42 and Aβ1–40 in plasma and CSF” value is recorded as “decrease”; the “total Aβ1–x in plasma and CSF” value is listed as “no change”. Further, in series [13], the “change in Aβ1–37 and Aβ1–38” value is listed as “corresponding increase”; the “change in Aβ1–42 and Aβ1–40” value is “large decrease”. The “distribution among Aβ peptide species in rat brain and CSF” value in series [14] is given as “same distribution among Aβ peptide species was recapitulated”. For the same molecule, the “fold less potent at hERG than compound 3” value in series [3] amounted to 6 fold. Also, in series [4] (HLM), the “CYP 3A4 HLM time-dependent inhib. KI” value is 82.5 µM and 83 µM. For the same molecule, the AMES result in series [15] is reported as “negative”. In addition, the clearance (commonly a measure of how efficiently the substance is removed, as volume per time) at 24 h in [16] turned out to be 31.3 ± 9.5 mL/min/kg. In addition, in [17] (2-week oral), the “Notch-related goblet cell metaplasia in the duodenum” value was “no Notch-related goblet cell metaplasia”; the bilirubin finding result is “minimal, nontoxicologically significant bilirubin elevation”; the hepatotoxicity or necrosis result is given as “no hepatotoxicity or necrosis was observed”. For the same molecule, the tolerability result in series [17] (2-week oral, 10, 30, and 100 mg/kg) was “well tolerated”. Moreover, the “findings in high dose group” value in series [17] (2-week, 100 mg/kg oral) is “stress and reduced food consumption effects”. Further, the “margin over the projected human efficacious exposure at the NOAEL” value in series [17] (2-week, NOAEL 30 mg/kg, vs 4 μM·h) worked out at 48 fold. Further, in [18], the half-maximal inhibitory concentration (IC50) worked out at 0.51 µM. For the same molecule, the “change in QTcf” value in [7] (unconscious rabbits, 3 mg/kg) is “no change”. Also, the exposure in series [7] (unconscious rabbits, 10 mg/kg) amounted to 50 µM. Also, in [7] (unconscious rabbits, doses of 10 mg/kg and higher), the hemodynamic effects result is “increased blood pressure and decreased heart rate”. For the same molecule, the “elevation of CYP3A4 mRNA” value in [19] was 36–43%. Besides, the “CYP2C subfamily IC50s” value in series [20] is reported as “single digit micromolar”. For the same molecule, the clearance at 24 h in series [21] is 12.5 ± 1.2 mL/min/kg. Further, the “projected human brain Aβ1–42 reduction” value in series [22] is recorded as 31%. In series [23], the clearance at 24 h was determined as 11.2 ± 0.4 mL/min/kg.
